High-throughput results from PubChem BioAssay.
Most compounds without a hit are left out; they make up all but 2.4% or so of the library.
NadD inh: inhibitors of Staphylococcus aureus NadD. purified NadD enzyme, colorimetric absorbance read-out. inhibition, % at 20 µM. 360,000 tested, 0.78% active; in the data active means inhibition above about 26%
LMPTP inh: blocks human LMPTP phosphatase; 360,000 tested, 0.22% active; AID 651560; recombinant LMPTP-A, OMFP fluorogenic substrate, fluorescence intensity; inhibition, % at 20 µM; P24666;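 active means compounds that cut the enzyme signal by at least half of the control window in the single-dose screen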;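 further: plate controls were DMSO wells with enzyme plus substrate for no effect and substrate without enzyme for full effect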
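test system = LMPTP-A | amount = 0.625 nM LMPTP-A final | reagent = fluorogenic phosphatase substrate OMFP at 400 µM final | incubation = 50 min at room temperature | benchmarks = no-enzyme low control, uninhibited high control | medium = Bis-Tris pH 6.0, DTT, detergent | signal = fluorescence intensity of OMFP turnover product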
DNMT1 block: inhibitors of human DNMT1; P26358; DNMT1 molecular beacon, Hinp1I cleavage, fluorescence; inhibition (reported as % activation of signal), % at 10 µM; 360,000 tested, 0.83% active; in the data active means inhibition above about 50%
STEP inh: inhibitors of human striatal-enriched phosphatase STEP; recombinant STEP, OMFP fluorogenic substrate, fluorescence; inhibition, % at 20 µM; 360,000 tested, 0.25% active; AID 588621;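 active means inhibition at 20 µM, scaled per plate between control wells, above about 37%, limit read from the data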;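 further: 0% = DMSO with enzyme and substrate and 100% = substrate only without enzyme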
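System: isolated STEP enzyme; schedule: 20 min enzyme reaction at room temperature, protected from light; medium: Bis-Tris buffer pH 6.0, 2.5 mM DTT, 0.005% Tween 20; signal: fluorescence, 480/540 nm; dosing: single compound dose of 20 µM, 1% DMSO final; also added: OMFP substrate, 25 µM final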
SUMO1 PPI mod: SUMO1-SIM interaction modulation; P63165; SUMO1 binding to a labelled peptide, TR-FRET, 1 h; inhibition, % at 20 µM; 360,000 tested, 0.33% active; in the data active means inhibition above about 37%
Scp1 inh: inhibitors of human Scp-1 phosphatase. Q9GZU7. Recombinant Scp1, phosphopeptide, malachite green phosphate absorbance. inhibition, % at 20 µM. 340,000 tested, 0.88% active;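 active means inhibition above about 50% at 20 µM, limit read from the data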;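 further: plate controls were DMSO wells with enzyme for no effect and wells lacking enzyme for full effect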
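Test system: SCP-1 phosphatase catalytic domain, residues 76-261; measured by: colorimetric phosphate reagent with accelerator and stabiliser, absorbance at 630 nm; timing: enzyme reaction 45 min at room temperature, colour 5 min, stabilisation 30 min; also added: Phosphorylated 17-residue peptide substrate; compound dosing: one concentration, 20 µM, with 1.0% DMSO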
Beacon interf DR: counter-screen for DNMT1 inhibitors: spectral interference, dose response | shares compounds with DNMT1 block | molecular beacon fluorescence | IC50, µM | 200 tested, under 10 active; call rule not given here
DNMT1 inh conf: confirmation of human DNMT1 inhibitors; inhibition, % at 10 µM; 2,300 tested, 8% active; shares compounds with DNMT1 block; AID 602385; DNMT1 molecular beacon HinP1I cleavage, fluorescence;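 active means average inhibition of at least 30% in the single-concentration confirmation test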
Beacon interf: beacon fluorescence artifact counter-screen. shares compounds with DNMT1 block. DNMT1 molecular beacon spectral interference counterscreen, fluorescence 485/520. activation (fluorescence interference), % at 10 µM. 2,300 tested, 1% active. AID 602387;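 active means activation of at least 30% at 10 µM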;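 further: DNMT1 catalytic domain with a HinP1I cleavage step and a FAM/dabcyl DNA beacon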
Active calls of the source: *; · = no result given.

SMILES	NadD inh	LMPTP inh	DNMT1 block	STEP inh	SUMO1 PPI mod	Scp1 inh	DNMT1 inh conf	Beacon interf	others
N#CC1=C(N)OC2=C(C(=O)CCC2)C1c1ccncc1 (stereo unspecified)	-5.9	-0.1	75.0*	-2.5	0.7	-5.9	5.2	0.4
N#Cc1c(N)n(CCc2ccc(F)cc2)c2nc3ccccc3nc12	6.7	7.8	70.9*	-1.8	29.9	5.6	0.2	3.1
CCOC(=O)/C=c1/s/c(=C/c2ccc3cc(OC)ccc3c2)c(=O)n1CC(=O)NCc1ccc2c(c1)OCO2	26.7	2.3	54.0*	-4.8	12.8	-9.5	1.3	3.9
CCCCN(C)CCn1c(=S)[nH]c2ncccc2c1=O	-2.3	-2.7	93.6*	5.2	-1.8	-2.5	0.0	-1.4
CCc1nn(CC(=O)NCCCc2ccccc2)c(=O)c2cc3cc(F)ccc3n12	2.5	3.0	50.9*	1.4	5.1	-4.7	-0.1	-0.5
Cc1cc(C)n2c(SCC(O)=C(C#N)c3nc4ccccc4[nH]3)nnc2n1	25.4	37.2	25.3	0.3	17.6	33.2	·	·
COc1ccc(NC(=O)CCn2c(=S)[nH]c3ccccc3c2=O)cc1Cl	7.3	48.9*	54.4*	22.7	12.7	·	3.5	5.7
COc1cccc(CN(C)C(=O)c2ccc(Cl)c(S(=O)(=O)N3CCCCCC3)c2)c1OC	1.8	-0.2	-1.6	-0.1	1.9	-7.5	·	·
CC(=O)C(Cc1ccccc1)NC(=O)CCl (stereo unspecified)	-0.4	-0.7	0.4	3.8	-0.8	-0.7	·	·
C/C(=C\C(=O)c1ccccc1)NNC(=O)c1ccc(Cl)cc1	-4.4	-3.5	0.4	2.4	-0.9	-5.7	·	·
COc1cccc(OC)c1OC(=O)C1CC(=O)N(c2ccc3c(c2)OCCO3)C1 (stereo unspecified)	6.5	3.2	52.7*	5.5	31.4	46.8	1.8	0.5
O=C(COC(=O)/C=C/c1cccc(C(F)(F)F)c1)NC(c1ccccc1)c1ccccc1	3.3	-1.4	56.1*	3.0	-5.6	-4.4	0.1	2.6
O=C(O)c1ccc(-n2cccc2/C=N\NC(=O)c2cc3cc(Br)ccc3o2)cc1	4.9	22.9	101.8*	14.4	83.5*	80.5*	75.1*	-2.9	Beacon interf DR=>99
COc1ccc(C2=CC(=O)C[C@H](c3ccc(F)cc3)C2)c(OC)c1	-7.8	2.0	-2.7	-1.3	-11.4	-14.5	·	·
COc1ccc(C(=O)O/N=C(\N)c2ccccc2)c(OC)c1	-0.7	0.1	-2.9	0.1	-0.7	-8.1	·	·
CCNC(=O)C1(C)CCN(C(=O)c2ccc3c(c2)CCO3)C1 (stereo unspecified)	4.6	0.0	2.2	-0.7	-6.9	·	·	·
Cc1cccc(C(=O)NCC(=O)OCc2cc(=O)n3ccsc3n2)c1	-2.8	-1.3	0.2	-0.1	-1.2	-1.9	·	·
COc1ccc(OC)c2c1sc(=NC(=O)c1cccc(N3C(=O)CCC3=O)c1)n2C	-5.4	2.3	-5.9	-1.0	-41.1	-8.5	·	·
N#Cc1nnn(-c2ccc(Cl)cc2)c1N	3.5	-0.7	90.3*	-0.4	-6.0	-3.0	0.1	1.1
Cc1nc2ccccn2c1/C(O)=C1\C(=O)C(=O)N(CCN2CCOCC2)C1c1cccnc1 (stereo unspecified)	4.0	-2.4	-1.2	1.3	-3.0	-2.2	·	·
CCn1c(CC(=O)Nc2ccccc2)n[nH]c1=S	-2.5	-3.8	82.1*	-3.9	1.6	-12.1	6.1	7.2
COC(=O)NNC(=O)c1ccc(C)cc1	0.9	-0.7	2.1	-2.1	2.0	-4.4	·	·
Cc1c(N2C(=O)C(=O)/C(=C(/O)c3ccc(Br)cc3)C2c2cccnc2)c(=O)n(-c2ccccc2)n1C (stereo unspecified)	3.9	-0.7	-7.1	1.5	-3.0	-1.4	·	·
CCc1cccc(CC)c1-n1c(SCC(=O)c2c(N)n(C)c(=O)n(C)c2=O)nnc1-c1cccnc1	4.0	0.5	59.5*	3.3	2.7	-2.4	0.3	-3.2
C=CC[C@@H](CC(=O)N[C@@H](CO)Cc1ccccc1)C(=O)NC[C@@H](OC(=O)[C@@H](CC=C)CC(=O)OC(C)(C)C)c1ccccc1	1.1	0.9	56.8*	-2.0	4.2	6.4	6.8	4.7
SMILES	NadD inh	LMPTP inh	DNMT1 block	STEP inh	SUMO1 PPI mod	Scp1 inh	DNMT1 inh conf	Beacon interf	others
CC(C)C[C@@H](CNCC(=O)[C@H](C)NC(=O)c1[nH]cnc1C(=O)N[C@@H](C)CN)NC(=O)c1nc[nH]c1C(=O)N[C@@H](Cc1ccccc1)C(=O)O	13.7	-4.4	4.9	0.5	4.4	-4.8	·	·
CC(=O)N(c1ccccc1)c1nc2ccccc2s1	-2.5	-0.8	0.2	0.2	2.3	-1.1	·	·
N#CCSc1nc2ccccc2c(=O)n1CC1CCCC1	-0.8	2.0	0.5	3.5	-2.1	-3.6	·	·
Cc1cccc(C)c1-n1nnnc1C(c1cc2ccccc2o1)N1CCN(C/C=C/c2ccccc2)CC1 (stereo unspecified)	5.0	5.9	63.4*	6.2	1.4	·	5.5	8.4
ClN=C1C=CC=CC1=NCl	29.7	68.3*	113.5*	8.5	56.7*	·	36.5*	-8.0	Beacon interf DR=>99
COc1ccc(OC)c2sc(NC(=O)c3ccc(Br)s3)nc12	6.1	20.8	56.6*	3.7	13.1	-9.2	2.4	-3.4
CCN1CCN(CC(=O)N2N=C(c3cccs3)CC2c2ccc(OC)cc2)C(=O)C1=O (stereo unspecified)	-2.9	-1.9	-0.1	0.9	-15.1	-0.8	·	·
O=C(COC(=O)C1CCCCC1)Nc1ccc(N2CCCCC2)cc1	1.5	1.4	0.2	-6.1	-10.9	-6.0	·	·
O=C(CSc1nc2ccccc2c(=O)n1-c1ccccc1)N1CCc2ccccc21	-1.0	0.6	53.4*	5.7	2.7	2.8	-1.7	-10.0
C/C(=N\NC(=O)CSCc1ccc([N+](=O)[O-])cc1)c1ccccc1	-5.3	-0.5	-4.1	-2.1	-8.1	0.6	·	·
COc1cccc(NC(=S)NCCC(c2ccccc2)c2ccccc2)c1	-8.0	4.8	55.5*	0.8	0.9	-7.5	9.3	9.4
COc1ccccc1C(=O)NC(=S)Nc1ccc(N2CCCC2)cc1	7.4	3.8	68.1*	2.5	8.5	8.4	5.2	4.4
COc1cc2c(=O)[nH]c3cc([N+](=O)[O-])ccc3c2cc1[N+](=O)[O-]	14.9	37.5	75.7*	2.8	99.1*	·	-2.6	-4.8
CCOC(=O)CN1C(=O)N[C@@H](c2cccs2)C(C(C)=O)=C1C	-4.7	-0.1	1.1	-3.2	0.6	-8.6	·	·
Nc1ccccc1Nc1ccc([N+](=O)[O-])cc1[N+](=O)[O-]	-1.3	1.5	45.8	-2.7	-24.1	-7.3	·	·
CN(Cc1c(C(=O)N/N=C/c2ccccc2)nnn1-c1nonc1N)c1ccccc1	10.8	0.3	-5.5	-0.1	-2.0	-3.1	·	·
